Screens from PubChem.
Only a sample is shown.
Apaf1 activ: activates human Apaf-1 apoptosome. O14727. Apaf-1 apoptosome caspase-3 activation, DEVD-Rh110 fluorescence; stronger effect = lower value. activity change, negative = activation, % at 20 µM. 330,000 compounds, 0.31% hits. AID 489031;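 active = activity change at or below -40% at 20 µM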
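System: Reconstituted apoptosome of Apaf-1, cytochrome c, caspase-9, procaspase-3 | Reagent: dATP, cytochrome c, and (Z-DEVD)2-Rh110 caspase-3 substrate | Times: 30 min compound preincubation and 50 min reaction, both room temperature | Detection: Caspase-3-released Rh110 fluorescence, 540 nm emission, 480 nm excitation | Measure: Caspase-3 activity via Apaf-1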
Rh110 act interf: Rh110 signal interference in Apaf-1 activator counter-screen. shares compounds with Apaf1 activ. 980 tested, under 10 active. Rh110 fluorescence interference, quenched caspase reaction, Ex480/Em540. fluorescence interference (activity change), % at 20 µM, hits read low;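 active = mean activity change at or below -40% when tested at 20 µM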
Apaf-1 act conf: Apaf-1 (human) activation, single-dose confirmed; shares compounds with Apaf1 activ; reconstituted apoptosome caspase-3 activity, DEVD-Rh110 fluorescence; stronger effect = lower value; activity change, negative = activation, % at 20 µM; 980 compounds, 5% hits;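 active = mean activity change at or below -40%, meaning activation of 40% or more, at 20 µM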
Large screens that a line does not name were inactive (follow-up assays come after a bar, where shown).

COc1cc2c(cc1O)[C@@H]1Cc3ccc(OC)c(O)c3CN1CC2	none
Nc1c(C(=O)NCCN2CCOCC2)c2nc3ccccc3nc2n1Cc1ccccc1	none
O=C(c1ccc2c(c1)ncn2-c1ccc(F)cc1F)N1CCC2(CC1)OCCO2	Apaf1 activ -76 | Rh110 act interf inactive | Apaf-1 act conf inactive
CC(NC(C)(C)C)C(=O)c1cccc(Cl)c1 (configuration not stated)	none
O=S1(=O)N(CCN2CC=C(c3c[nH]c4cc(F)ccc34)CC2)c2cccc3c2N1CCC3	none
C[n+]1c(-c2ccccc2)c2cc(N)ccc2c2ccc(N)cc21	none
CCCN1CCc2cc(O)cc3c2[C@H]1Cc1ccc(O)c(O)c1-3	none
